According to ChEMBL document CHEMBL1131243, “Structure-activity relationships of the 7-substituents of 5,4'-diamino-6,8,3'-trifluoroflavone, a potent antitumor agent” (J Med Chem, 1998):

What was measured:
HeLa = experiment: In vitro cytotoxicity against HeLa S3 cell lines, treated for 3 days then uptake of neutral red dye was measured; format: functional, cell-based; settings: Homo sapiens, 72 h
MCF7 = experiment: In vitro cytotoxicity against MCF-7 cell lines, treated for 3 days then uptake of neutral red dye was measured; format: functional, cell-based; settings: Homo sapiens, MCF7, 72 h
Mus musculus [1] = experiment: Compound was tested for percentage Body weight change in vivo against MCF-7 cells implanted into Nude Mice, Dosage 25(mg/kg); format: functional, MCF7
In short: (§1)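 Female nude mice carried MCF-7 implants, with tumor growth stimulated by estradiol propionate given on the first dosing day. Mice with tumors of 25–200 mm³ were selected 20 days after transplantation (n = 5). Compound was given orally on days 0–4 and 7–11. Tumor length and width were measured on days 0, 4, 7, 11, 14 and 18. T/C is V/V0 treated over control; body weight change in %.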

Mus musculus [2] = experiment: Ratio of tumor growth rate of the drug-treated group relative to that of the control group at a dosw of 25 mg/kg; format: functional; in short: as §1
Mus musculus [3] = experiment: Ratio of tumor growth rate of the drug-treated group relative to that of the control group at a dose of 50 mg/kg; format: functional; in short: as §1
Mus musculus [4] = experiment: Compound was tested for percentage Body weight change in vivo against MCF-7 cells implanted into Nude Mice, Dosage 50(mg/kg); format: functional, MCF7; in short: as §1
Mus musculus [5] = experiment: Ratio of tumor growth rate of the drug-treated group relative to that of the control group at a dose of 25 mg/kg; format: functional; in short: as §1
HeLa S3 (Homo sapiens) = experiment: Compound was tested for in vitro Cytotoxicity against HeLa S3 cell lines which were treated for 3 days and uptake of neutral red dye was measured; settings: HeLa S3, 72 h
Mus musculus [6] = experiment: Ratio of tumor growth rate of the drug-treated group relative to that of the control group at a dose of 12.5 mg/kg; format: functional; in short: as §1
Mus musculus [7] = experiment: Compound was tested for percentage Body weight change in vivo against MCF-7 cells implanted into Nude Mice, Dosage 12.5(mg/kg); format: functional, MCF7; in short: as §1
Mus musculus [8] = experiment: Ratio of tumor growth rate of the drug-treated group relative to that of the control group at a dosw of 50 mg/kg; format: functional; in short: as §1
Mus musculus [9] = experiment: Compound was tested for percentage Body weight change in vivo against MCF-7 cells implanted into Nude Mice, Dosage 25 (mg/kg); format: functional, MCF7; in short: as §1
Mus musculus [10] = experiment: Compound was tested for percentage Body weight change in vivo against MCF-7 cells implanted into Nude Mice, Dosage 3.1(mg/kg); format: functional, MCF7; in short: as §1
Mus musculus [11] = experiment: Ratio of tumor growth rate of the drug-treated group relative to that of the control group at a dose of 3.1 mg/kg; format: functional; in short: as §1
Mus musculus [12] = experiment: Ratio of tumor growth rate of the drug-treated group relative to that of the control group at a dose of 6.3 mg/kg; format: functional; in short: as §1
Mus musculus [13] = experiment: Compound was tested for percentage Body weight change in vivo against MCF-7 cells implanted into Nude Mice, Dosage 6.3(mg/kg); format: functional, MCF7; in short: as §1
Mus musculus [14] = experiment: Ratio of tumor growth rate of the drug-treated group relative to that of the control group at a dosw of 6.3 mg/kg; format: functional; in short: as §1
Mus musculus [15] = experiment: Compound was tested for percentage Body weight change in vivo against MCF-7 cells implanted into Nude Mice, Dosage (mg/kg); format: functional, MCF7; in short: as §1
Mus musculus [16] = experiment: Compound was tested for percentage Body weight change in vivo against MCF-7 cells implanted into Nude Mice, Dosage 50 (mg/kg); format: functional, MCF7; in short: as §1
Mus musculus [17] = experiment: Ratio of tumor growth rate of the drug-treated group relative to that of the control group at a dosw of 63 mg/kg; format: functional; settings: dose 6.3 mg/kg; in the assay text read “6.3 mg/kg” for “63 mg/kg”; in short: as §1
Mus musculus [18] = experiment: Compound was tested for percentage Body weight change in vivo against MCF-7 cells implanted into Nude Mice, Dosage 63(mg/kg); format: functional, MCF7; settings: in the assay text read “Dosage 6.3(mg/kg)” for “Dosage 63(mg/kg)”; in short: as §1

## CN(C)CCC(=O)OCc1c(F)c(N)c2c(=O)cc(-c3ccc(N)c(F)c3)oc2c1F
HeLa
  IC50: 11 µM
MCF7
  IC50: 0.019 µM
Mus musculus [1]
  Body weight change: -12%
Mus musculus [2]
  T/C min: 4.1%

## CN(C)CCCC(=O)OCc1c(F)c(N)c2c(=O)cc(-c3ccc(N)c(F)c3)oc2c1F
HeLa
  IC50: 4.5 µM
MCF7
  IC50: 0.029 µM
Mus musculus [1]
  Body weight change: -8.4%
Mus musculus [2]
  T/C min: 15%

## Nc1ccc(-c2cc(=O)c3c(N)c(F)c(CO)c(F)c3o2)cc1F
HeLa
  IC50: 24 µM
MCF7
  IC50: 0.062 µM
Mus musculus [3]
  T/C min: 1.6%
Mus musculus [4]
  Body weight change: -6.7%
Mus musculus [1]
  Body weight change: -4%
Mus musculus [5]
  T/C min: 17%

## CCCCc1c(F)c(N)c2c(=O)cc(-c3ccc(N)c(F)c3)oc2c1F
HeLa
  IC50: > 100 µM
MCF7
  IC50: 8.8 µM

## CS(=O)(=O)c1c(F)c(N)c2c(=O)cc(-c3ccc(N)c(F)c3)oc2c1F
HeLa
  IC50: > 100 µM
MCF7
  IC50: > 10 µM

## CCCCCC(=O)NCc1c(F)c(N)c2c(=O)cc(-c3ccc(N)c(F)c3)oc2c1F
MCF7
  IC50: 0.34 µM
HeLa S3 (Homo sapiens)
  IC50: > 100 µM
Mus musculus [3]
  T/C min: 76%
Mus musculus [4]
  Body weight change: 0%

## CN(C)c1c(F)c(N)c2c(=O)cc(-c3ccc(N)c(F)c3)oc2c1F
HeLa
  IC50: > 100 µM
MCF7
  IC50: 0.039 µM
Mus musculus [6]
  T/C min: 39%
Mus musculus [7]
  Body weight change: -19%

## Nc1ccc(-c2cc(=O)c3c(N)c(F)c(O)c(F)c3o2)cc1F
HeLa
  IC50: > 100 µM
MCF7
  IC50: > 10 µM

## CN(C)Cc1c(F)c(N)c2c(=O)cc(-c3ccc(N)c(F)c3)oc2c1F
HeLa
  IC50: 8.9 µM
MCF7
  IC50: 0.072 µM
Mus musculus [1]
  Body weight change: -17%
Mus musculus [2]
  T/C min: 16%

## CSc1c(F)c(N)c2c(=O)cc(-c3ccc(N)c(F)c3)oc2c1F
HeLa
  IC50: > 100 µM
MCF7
  IC50: 0.19 µM

## CN(C)CCCOCc1c(F)c(N)c2c(=O)cc(-c3ccc(N)c(F)c3)oc2c1F
HeLa
  IC50: 12 µM
MCF7
  IC50: > 10 µM

## COCc1c(F)c(N)c2c(=O)cc(-c3ccc(N)c(F)c3)oc2c1F
HeLa
  IC50: > 100 µM
MCF7
  IC50: 0.046 µM
Mus musculus [8]
  T/C min: 89%
Mus musculus [4]
  Body weight change: 0%

## COc1c(F)c(N)c2c(=O)cc(-c3ccc(N)c(F)c3)oc2c1F
HeLa
  IC50: 34 µM
MCF7
  IC50: 0.1 µM

## C[S+]([O-])c1c(F)c(N)c2c(=O)cc(-c3ccc(N)c(F)c3)oc2c1F (stereo not given)
HeLa
  IC50: > 100 µM
MCF7
  IC50: 2.5 µM

## Nc1ccc(-c2cc(=O)c3c(N)c(F)cc(F)c3o2)cc1F
HeLa
  IC50: > 100 µM
MCF7
  IC50: 0.04 µM
Mus musculus [9]
  Body weight change: -7.4%
Mus musculus [5]
  T/C min: 11%

## Nc1ccc(-c2cc(=O)c3c(N)c(F)c(N)c(F)c3o2)cc1F
Mus musculus [10]
  Body weight change: 5.7%
HeLa
  IC50: 19 µM
Mus musculus [11]
  T/C min: 55%
MCF7
  IC50: 0.0077 µM
Mus musculus [12]
  T/C min: 26%
Mus musculus [13]
  Body weight change: -13%
Mus musculus [6]
  T/C min: 18%
Mus musculus [7]
  Body weight change: -22%

## [N-]=[N+]=Nc1c(F)c(N)c2c(=O)cc(-c3ccc(N)c(F)c3)oc2c1F
HeLa
  IC50: 1.2 µM
MCF7
  IC50: 0.46 µM

## CCc1c(F)c(N)c2c(=O)cc(-c3ccc(N)c(F)c3)oc2c1F
HeLa
  IC50: > 100 µM
MCF7
  IC50: 0.13 µM

## Nc1ccc(-c2cc(=O)c3c(N)c(F)c(C(=O)O)c(F)c3o2)cc1F
HeLa
  IC50: > 100 µM
MCF7
  IC50: > 10 µM

## CCCCCC(=O)OCc1c(F)c(N)c2c(=O)cc(-c3ccc(N)c(F)c3)oc2c1F
HeLa
  IC50: 34 µM
MCF7
  IC50: 0.16 µM
Mus musculus [12]
  T/C min: 27%
Mus musculus [13]
  Body weight change: -5.9%
Mus musculus [6]
  T/C min: 7.9%
Mus musculus [1]
  Body weight change: -7.9%
Mus musculus [7]
  Body weight change: -8.4%
Mus musculus [5]
  T/C min: 0.8%

## CCOC(=O)c1c(F)c(N)c2c(=O)cc(-c3ccc(N)c(F)c3)oc2c1F
HeLa
  IC50: > 100 µM
MCF7
  IC50: 1.4 µM

## CN(C)CC(=O)OCc1c(F)c(N)c2c(=O)cc(-c3ccc(N)c(F)c3)oc2c1F
HeLa
  IC50: 9.2 µM
MCF7
  IC50: 0.026 µM
Mus musculus [3]
  T/C min: 1%
Mus musculus [13]
  Body weight change: -4.8%
Mus musculus [14]
  T/C min: 68%
Mus musculus [4]
  Body weight change: -11%
Mus musculus [1]
  Body weight change: -9%
Mus musculus [5]
  T/C min: 4%

## Nc1ccc(-c2cc(=O)c3c(N)c(F)c(Br)c(F)c3o2)cc1F
HeLa
  IC50: > 100 µM
MCF7
  IC50: 0.16 µM

## CN(C)CCOc1c(F)c(N)c2c(=O)cc(-c3ccc(N)c(F)c3)oc2c1F
HeLa
  IC50: 1.5 µM
MCF7
  IC50: 1.4 µM

## Nc1ccc(-c2cc(=O)c3c(N)c(F)c(Cl)c(F)c3o2)cc1F
HeLa
  IC50: > 100 µM
MCF7
  IC50: 0.21 µM

## CCC(=O)OCc1c(F)c(N)c2c(=O)cc(-c3ccc(N)c(F)c3)oc2c1F
HeLa
  IC50: 69 µM
MCF7
  IC50: 0.13 µM
Mus musculus [15]
  Body weight change: -2.4%
Mus musculus [5]
  T/C min: 79%

## CC(=O)OCc1c(F)c(N)c2c(=O)cc(-c3ccc(N)c(F)c3)oc2c1F
HeLa
  IC50: 4.9 µM
MCF7
  IC50: 0.026 µM
Mus musculus [3]
  T/C min: 11%
Mus musculus [4]
  Body weight change: -4.5%
Mus musculus [1]
  Body weight change: -5.9%
Mus musculus [5]
  T/C min: 6.1%

## NCc1c(F)c(N)c2c(=O)cc(-c3ccc(N)c(F)c3)oc2c1F
HeLa
  IC50: 8.8 µM
MCF7
  IC50: 0.026 µM
Mus musculus [8]
  T/C min: 1.1%
Mus musculus [16]
  Body weight change: -11%
Mus musculus [1]
  Body weight change: -8.5%
Mus musculus [17]
  T/C min: 60%
Mus musculus [18]
  Body weight change: -5.8%
Mus musculus [5]
  T/C min: 11%

## CN(C)CCOCc1c(F)c(N)c2c(=O)cc(-c3ccc(N)c(F)c3)oc2c1F
HeLa
  IC50: 4.6 µM
MCF7
  IC50: > 10 µM
Mus musculus [8]
  T/C min: 57%
Mus musculus [4]
  Body weight change: -7.9%

## CCCCCCCCCC(=O)OCc1c(F)c(N)c2c(=O)cc(-c3ccc(N)c(F)c3)oc2c1F
HeLa
  IC50: > 100 µM
MCF7
  IC50: 0.1 µM
Mus musculus [1]
  Body weight change: -5%
Mus musculus [5]
  T/C min: 13%

## CCCCCCCCCCCCCCCCCC(=O)OCc1c(F)c(N)c2c(=O)cc(-c3ccc(N)c(F)c3)oc2c1F
HeLa
  IC50: > 100 µM
MCF7
  IC50: > 10 µM
Mus musculus [1]
  Body weight change: -4.8%
Mus musculus [5]
  T/C min: 20%

## CCCCCCc1c(F)c(N)c2c(=O)cc(-c3ccc(N)c(F)c3)oc2c1F
HeLa
  IC50: 21 µM
MCF7
  IC50: > 10 µM

## C[N+](C)(C)Cc1c(F)c(N)c2c(=O)cc(-c3ccc(N)c(F)c3)oc2c1F
HeLa
  IC50: 32 µM
MCF7
  IC50: 3.1 µM

## CCCOCc1c(F)c(N)c2c(=O)cc(-c3ccc(N)c(F)c3)oc2c1F
HeLa
  IC50: 78 µM
MCF7
  IC50: 1.2 µM

## CCCCCCOCc1c(F)c(N)c2c(=O)cc(-c3ccc(N)c(F)c3)oc2c1F
HeLa
  IC50: > 100 µM
MCF7
  IC50: 7.1 µM

## Cc1c(F)c(N)c2c(=O)cc(-c3ccc(N)c(F)c3)oc2c1F [AMINOFLAVONE]
HeLa
  IC50: > 100 µM
MCF7
  IC50: 0.013 µM
Mus musculus [12]
  T/C min: 55%
Mus musculus [13]
  Body weight change: -8.7%
Mus musculus [6]
  T/C min: 11%
Mus musculus [7]
  Body weight change: -11%
